# In ChEMBL document CHEMBL1275586, “Phenotypic susceptibility to bevirimat in isolates from HIV-1-infected patients without prior exposure to bevirimat” (Antimicrob Agents Chemother, 2010):
# Experiments:
# [1] = test system: Human immunodeficiency virus 1; assay: Antiviral activity against Human immunodeficiency virus 1 isolate 35 harboring Gag-capsid G357S mutant gene and Gag-SP1 V370A, T371Q, N372S, T375N and I376M mutant gene infected in human MT-2 cells by XTT assay relative to wild-type; format: functional, MT2
# Summary of the method: (§1)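 Patient Gag-protease (SfoI-XmaI) fragments were ligated into the pXXLAI backbone, with colonies pooled to keep quasispecies. Virus came from 293T transfection, harvested at 2 days. MT-2 infection at 37°C used an input giving XTT signal-to-noise of 2.5–4.0 (≈MOI 0.001). Cells at ≈17,000/well with drug dilutions, 5 days, 37°C; XTT 1 h, A450–650. EC50 from % cell death; fold change vs wild-type LAI.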
# [2] = test system: Human immunodeficiency virus 1; assay: Antiviral activity against antiretroviral-pretreated Human immunodeficiency virus 1 isolate 22 infected in human MT-2 cells by XTT assay relative to wild-type; format: functional, MT2
# Summary of the method: (§2)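 Patient-derived Gag fragments were pooled as bacterial colonies to keep quasispecies diversity and ligated into the pXXLAI (HIV-1 LAI) backbone. Virus was made by transfecting 293T cells and harvesting supernatant 2 days later. MT-2 cells were infected at 37°C with an inoculum titrated to give an XTT signal-to-noise of 2.5–4.0. Cells were plated into drug dilutions, incubated 5 days at 37°C, and read by XTT absorbance (450−650 nm). EC50 was taken from percent cell death and expressed as fold change versus wild-type LAI.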
# [3] = test system: Human immunodeficiency virus 1; assay: Antiviral activity against antiretroviral-pretreated PI-resistant Human immunodeficiency virus 1 isolate 2 harboring Gag-SP-1 S373A, A374G and T375A mutant gene infected in human MT-2 cells by XTT assay relative to wild-type
# [4] = test system: Human immunodeficiency virus 1; assay: Antiviral activity against Human immunodeficiency virus 1 isolate 7 harboring Gap-SP-1 V362I mutant infected in human MT-2 cells by XTT-assay relative to wild-type; format: functional, MT2; summary of the method: as §1
# [5] = test system: Human immunodeficiency virus 1; assay: Antiviral activity against Human immunodeficiency virus 1 isolate 6 harboring Gag-SP-1 V370, S373 and A374 mutant infected in human MT-2 cells by XTT-assay relative to wild-type; format: functional, MT2; summary of the method: as §1
# [6] = test system: Human immunodeficiency virus 1; assay: Antiviral activity against antiretroviral-pretreated PI-resistant Human immunodeficiency virus 1 isolate 26 harboring Gag-SP1 N372S, S373P and T375N mutant gene infected in human MT-2 cells by XTT assay relative to wild-type; format: functional, MT2; summary of the method: as §2
# [7] = test system: Human immunodeficiency virus 1; assay: Antiviral activity against Human immunodeficiency virus 1 isolates harboring deletion at T371 in Gag-SP-1 relative to wild-type; format: functional
# Summary of the method: (§3)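 Site-directed mutants were made by two-round overlap PCR into the pXXLAI (HIV-1 LAI) backbone from an individual clone, then transfected into 293T cells, with supernatant harvested at 2 days. MT-2 cells were infected at an input giving an XTT signal-to-noise of 2.5–4.0, plated at ≈17,000 cells/well with drug dilutions, and read by XTT after 5 days. EC50 from % cell death; fold change vs wild-type LAI.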
# [8] = test system: Human immunodeficiency virus 1; assay: Antiviral activity against Human immunodeficiency virus 1 isolate 29 harboring Gag-capsid I138M, A146P, R286K and A326S mutant gene and protease L10F, I13V, V32I, M36L, S37N, M46I, I47V, I62V, L63P, A71I, I72V and V82A mutant gene infected in human MT-2 cells by XTT-assay relative to wild-type; format: functional, MT2; summary of the method: as §1
# [9] = test system: Human immunodeficiency virus 1; assay: Antiviral activity against Human immunodeficiency virus 1 isolate 1 harboring Gag-SP-1 S368, V370 and deletion at T371 in Gag-SP-1 mutant infected in human MT-2 cells by XTT-assay relative to wild-type; format: functional, MT2; summary of the method: as §1
# [10] = test system: Human immunodeficiency virus 1; assay: Antiviral activity against antiretroviral-pretreated PI-resistant Human immunodeficiency virus 1 isolate 28 infected in human MT-2 cells by XTT assay relative to wild-type; format: functional, MT2; summary of the method: as §2
# [11] = test system: Human immunodeficiency virus 1; assay: Antiviral activity against Human immunodeficiency virus 1 isolate 32 harboring Gag-SP1 V370I and N372G mutant gene infected in human MT-2 cells by XTT assay relative to wild-type; format: functional, MT2; summary of the method: as §1
# [12] = test system: Human immunodeficiency virus 1; assay: Antiviral activity against Human immunodeficiency virus 1 isolate 2 harboring Gag-capsid A146P, S173A, V215L, E230D, N252S, L268M and A340G mutant gene and protease L10I, I15V, K20R, M36I, S37N, M46I, L63P, V82A, N83H, I84V, I85T and L90M mutant gene infected in human MT-2 cells by XTT-assay relative to wild-type; format: functional, MT2; summary of the method: as §1
# [13] = test system: Human immunodeficiency virus 1; assay: Antiviral activity against Human immunodeficiency virus 1 isolate 33 harboring Gag-SP1 S368G, V370M and S373T mutant gene infected in human MT-2 cells by XTT assay relative to wild-type; format: functional, MT2; summary of the method: as §1
# [14] = test system: Human immunodeficiency virus 1; assay: Antiviral activity against antiretroviral-pretreated Human immunodeficiency virus 1 isolate 12 harboring Gag-capsid G357S and V362I mutant gene infected in human MT-2 cells by XTT assay relative to wild-type; format: functional, MT2; summary of the method: as §2
# [15] = test system: Human immunodeficiency virus 1; assay: Antiviral activity against antiretroviral-pretreated PI-resistant Human immunodeficiency virus 1 isolate 6 harboring Gag-SP-1 V370A,S373A and A374T mutant gene infected in human MT-2 cells by XTT assay relative to wild-type; format: functional, MT2; summary of the method: as §2
# [16] = test system: Human immunodeficiency virus 1; assay: Antiviral activity against antiretroviral-pretreated Human immunodeficiency virus 1 isolate 8 infected in human MT-2 cells by XTT assay relative to wild-type; format: functional, MT2; summary of the method: as §2
# [17] = test system: Human immunodeficiency virus 1; assay: Antiviral activity against Human immunodeficiency virus 1 isolate 4 harboring Gag-capsid A146P, V159I, V215L, I223G/V, P255A, E312D and G357S mutant gene and protease L10R, S37N, M46L, I62V, L63P, A71V, V82T, L90M and I93L mutant gene infected in human MT-2 cells by XTT-assay relative to wild-type; format: functional, MT2; summary of the method: as §1
# [18] = test system: Human immunodeficiency virus 1; assay: Antiviral activity against antiretroviral-pretreated PI-resistant Human immunodeficiency virus 1 isolate 25 harboring Gag-capsid G357S mutant gene and Gag-SP-1 […] mutant gene infected in human MT-2 cells by XTT assay relative to wild-type; format: functional, MT2; summary of the method: as §2
# [19] = test system: Human immunodeficiency virus 1; assay: Antiviral activity against antiretroviral-pretreated PI-resistant Human immunodeficiency virus 1 isolate 7 infected in human MT-2 cells by XTT assay relative to wild-type; format: functional, MT2; summary of the method: as §2
# [20] = test system: Human immunodeficiency virus 1; assay: Antiviral activity against antiretroviral-pretreated PI-resistant Human immunodeficiency virus 1 isolate 3 harboring Gag-capsid G357S mutant gene, Gag-Sp-1 V370A and N372H mutant gene and deletion at T371 in Gag-SP-1 infected in human MT-2 cells by XTT assay relative to wild-type; format: functional, MT2; summary of the method: as §2
# [21] = test system: Human immunodeficiency virus 1; assay: Antiviral activity against Human immunodeficiency virus 1 isolate 8 harboring Gag-SP1 V362I mutant infected in human MT-2 cells by XTT-assay relative to wild-type; format: functional, MT2; summary of the method: as §1
# [22] = test system: Human immunodeficiency virus 1; assay: Antiviral activity against Human immunodeficiency virus 1 isolates harboring Gag-SP-1 V370A mutant gene relative to wild-type; format: functional; summary of the method: as §3
# [23] = test system: Human immunodeficiency virus 1; assay: Antiviral activity against Human immunodeficiency virus 1 LAI Gag-[…] V362I mutant infected in human MT-2 cells by XTT-assay relative to wild-type; format: functional, MT2; summary of the method: as §3
# [24] = test system: Human immunodeficiency virus 1; assay: Antiviral activity against antiretroviral-pretreated PI-resistant Human immunodeficiency virus 1 isolate 27 harboring infected in human MT-2 cells by XTT assay relative to wild-type
# [25] = test system: Human immunodeficiency virus 1; assay: Antiviral activity against Human immunodeficiency virus 1 isolate 34 harboring Gag-capsid G357S mutant gene and Gag-SP1 V370A, N372T, S373P and T375A mutant gene infected in human MT-2 cells by XTT assay relative to wild-type; format: functional, MT2; summary of the method: as §1
smiles,measurement,setting,value
C=C(C)[C@@H]1CC[C@]2(C(=O)O)CC[C@]3(C)[C@H](CC[C@@H]4[C@@]5(C)CC[C@H](OC(=O)CC(C)(C)C(=O)O)C(C)(C)[C@@H]5CC[C@]43C)[C@@H]12 [BEVIRIMAT],fold change (FC),[1],>100
same,fold change (FC),[2],0.7
same,fold change (FC),[3],>100
same,fold change (FC),[4],>100
same,fold change (FC),[5],0.4
same,fold change (FC),[6],1.3
same,fold change (FC),[7],52.2
same,fold change (FC),[8],>100
same,fold change (FC),[9],0.6
same,fold change (FC),[10],1.3
same,fold change (FC),[11],0.9
same,fold change (FC),[12],>100
same,fold change (FC),[13],>100
same,fold change (FC),[14],>100
same,fold change (FC),[15],>100
same,fold change (FC),[16],1.2
same,fold change (FC),[17],>100
same,fold change (FC),[18],11
same,fold change (FC),[19],1
same,fold change (FC),[20],>100
same,fold change (FC),[21],>100
same,fold change (FC),[22],>151.4
same,fold change (FC),[23],>100
same,fold change (FC),[24],36
same,fold change (FC),[25],>100
